Screens as filed in PubChem BioAssay.
NR2E3 ag-1 = human photoreceptor-specific nuclear receptor agonism; Q9Y5X4; CHO-S Gal4-NCOR/VP16-NR2E3 two-hybrid, luciferase; inhibition of corepressor binding, % at 3.98 µM; 360,000 tested, 0.35% active;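 active means inhibition above the mean of all tested compounds plus 3 SD, cut at about 70% in these data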;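 further: 0% = DMSO with NR2E3 transfected cells and 100% = cells lacking NR2E3 construct; higher means lower luciferase signal from less NR2E3 corepressor binding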
Target sequence (Q9Y5X4 whole entry, looked up, the tested form may be a part): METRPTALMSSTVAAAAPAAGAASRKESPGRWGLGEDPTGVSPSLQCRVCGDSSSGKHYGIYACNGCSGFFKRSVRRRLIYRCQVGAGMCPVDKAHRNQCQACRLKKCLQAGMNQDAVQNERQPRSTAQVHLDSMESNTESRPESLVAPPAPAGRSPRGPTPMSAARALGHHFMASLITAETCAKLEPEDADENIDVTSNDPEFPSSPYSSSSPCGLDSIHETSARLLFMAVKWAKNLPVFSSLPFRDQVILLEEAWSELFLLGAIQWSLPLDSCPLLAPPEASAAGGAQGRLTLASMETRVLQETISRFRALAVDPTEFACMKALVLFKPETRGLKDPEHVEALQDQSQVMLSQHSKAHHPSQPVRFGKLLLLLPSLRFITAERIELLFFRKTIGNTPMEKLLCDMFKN
NR2E3 ag-2 = NR2E3 (human) agonism; 320,000 tested, 0.12% active; inhibition of corepressor binding, % at 4.78 µM; GST-NR2E3/biotin-RetCOR TR-FRET, 1536-well;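 active means percent inhibition above the cutoff of mean plus 3 SD of all tested compounds, set per screening campaign, cut at about 20% in these data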;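 further: 0% = DMSO wells and 100% = biotin wells as full block of FRET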
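System: GST-NR2E3 and biotin-RetCOR proteins; probe or stimulus: 7 nM biotin-RetCOR; doses: compound at 4.8 µM, single dose; schedule: Compound–protein incubation for 5 h at 4 °C; detection: time-resolved FRET; read-out: percent inhibition; controls: biotin wells as high control, 0.6% DMSO wells as low control; format: 1536-well plates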
Rev-erbA mod = Rev-erb alpha (human) modulation; P20393; 370,000 tested, 0.79% active; activity, % at 10 µM; Rev-erbα–FITC-DNA binding, fluorescence polarization, 90 min;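 active means activity above about 14%, limit read from the data; passing the limit was not always enough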;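 further: 0% = DMSO wells with 35 nM protein and 100% = DMSO wells with 750 nM protein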
PG9 binder = small molecules binding HIV-1 gp120 antibody PG9; TR-FRET gp120-PG9 antibody binding; inhibition, % at 6.7 µM; 360,000 tested, 0.43% active; AID 624416; in the data active means inhibition above about 8.5%
PG9 bind confirm = PG9 antibody binding, confirmed. inhibition, % at 6.7 µM. AID 651571. shares compounds with PG9 binder. TR-FRET PG9 antibody binding, biochemical. 1,500 tested, 90% active; in the data active means inhibition above about 9%
PGV04 Ab binding = counter-screen for PG9 binders: binding control antibody PGV04; shares compounds with PG9 binder; TR-FRET PGV04 antibody-gp120 binding, biochemical; inhibition, % at 6.7 µM; 1,500 tested, 95% active; in the data active means inhibition above about 9.5%
Rev-erbA confirm = confirmation of modulators of human Rev-erb alpha DNA binding. activation, % at 25 µM. Rev-erb alpha FITC-DNA binding, fluorescence polarization, 90 min. shares compounds with Rev-erbA mod. 3,000 tested, 61% active;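 active means activation at or above a set limit, or at least 3 SD above the negative control mean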;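 further: 0% = 35 nM protein with DMSO and 100% = 750 nM protein high control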
RORg DNA counter = RORgamma DNA-binding activity, dose-response counter-screen. shares compounds with Rev-erbA mod. purified RORgamma protein-FITC-DNA binding, fluorescence polarization. IC50, µM. 910 tested, 8% active;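 active means Compounds whose fitted half-maximal concentration for disrupting protein-DNA binding is below 10 micromolar; the record names Rev-erb in its text, so the target is in doubt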
Active calls of the source: *; i = inactive; nt = not tested or not shown. Shown are actives, neighbours in structure and some others; about 1.5% of the full set was active somewhere.

SMILES | NR2E3 ag-1 | NR2E3 ag-2 | Rev-erbA mod | PG9 binder | Rev-erbA confirm | others
COCCn1c(-c2ccccc2)nc2c(c(=O)c3ccccc3n2C)c1=O | nt | -5 | nt | nt | nt
O=[N+]([O-])c1ccc(N(c2ccccc2)c2ccccc2)cc1 | 3 | 3 | 44* | 6 | 35* | RORg DNA counter=>40
CCCCCCn1c(SCC(=O)Nc2cc(C)on2)nc2ccccc2c1=O | -1 | 1 | 41* | 31* | 18* | PG9 bind confirm=23*;PGV04 Ab binding=32*
CCOCCCn1c(=S)[nH]c2cc(C(=O)NCCc3ccccc3)ccc2c1=O | -37 | 0 | 43* | 18* | 31* | PG9 bind confirm=23*;PGV04 Ab binding=53*;RORg DNA counter=i
COc1ccc(NC(=O)COC(=O)c2cc(SC)ccc2Cl)c(OC)c1 | -10 | 12 | 34* | 18* | 29* | PG9 bind confirm=30*;PGV04 Ab binding=45*
CN(C)c1ccc(C=c2c3ccccc3n3c2cc(-c2ccc(Cl)cc2)[n+]3C)cc1 | 7 | nt | 16 | -5 | nt
CC(=O)NCCNc1nc2c(-c3cccc(C(F)(F)F)c3)nnn2c2ccccc12 | -18 | 2 | 69* | 25* | 3 | PG9 bind confirm=15*;PGV04 Ab binding=57*
CCN(CC)C(=O)CC[C@H]1CC[C@]2(CCCN(Cc3ccccc3)C2)O1 | nt | nt | 3 | nt | nt
Cc1ccc(/C=C(\C#N)C(=O)NC(C)C)o1 | 11 | 1 | 4 | 0 | nt
CC(=O)c1cc(-c2ccc3c(c2)OCO3)c(=O)n2c1CCC2 | nt | nt | 6 | nt | nt
O=C(C(=O)N1CCCCCC1)c1c[nH]c2ccccc12 | -13 | nt | 4 | -2 | nt
COCCNc1nc2c(S(=O)(=O)c3cc(C)ccc3C)nnn2c2ccccc12 | -7 | 4 | 45* | 46* | 19* | PG9 bind confirm=29*;PGV04 Ab binding=55*
COc1cccc(C(=O)Nc2ccc3c(C)cc(=O)oc3c2)c1 | -172 | nt | 20* | 9.7* | 0 | PG9 bind confirm=21*;PGV04 Ab binding=31*
O=c1sc(N2CCN(c3ccc(F)cc3)CC2)nc2ccsc12 | -54 | -1 | 146* | 23* | 96* | PG9 bind confirm=57*;PGV04 Ab binding=83*;RORg DNA counter=>40
COc1ccc(-c2cc(C(=O)OCC(=O)c3c(N)n(C)c(=O)n(C)c3=O)c3ccccc3n2)cc1 | -25 | 0 | 30* | 0 | 19*
CC(C)c1ccc(NC(=O)CSc2nc(-c3ccccc3F)nc3nc[nH]c23)cc1 | -1 | -1 | 34* | -2 | 18*
COc1cnc(-c2ccccn2)nc1Oc1ccccc1Cl | 0 | 1 | 1 | 0 | nt
CCSc1nc2ccc(OC)cc2cc1C#N | -1 | -2 | 13 | 0 | nt
O=C(CCN1C(=O)c2cccc3cccc(c23)C1=O)Nc1ccon1 | 1 | 1 | 43* | 12* | 30* | PG9 bind confirm=17*;PGV04 Ab binding=36*
COC(=O)[C@H](CC1(c2cn(S(=O)(=O)CC[Si](C)(C)C)c3ccccc23)C(=O)Nc2ccccc21)NC(=O)OC(C)(C)C (stereo not given in full) | nt | nt | 0 | nt | nt
O=C(c1cc(COc2cccc(C(F)(F)F)c2)on1)N1CCC(c2ccccc2)CC1 | -6 | -2 | 3 | -2 | nt
COC(=O)[C@]12C[C@H](CC(=O)NCCc3ccccc3OC)C(=O)N(Cc3ccco3)C1=C[C@H](COCc1ccccc1)O[C@@H]2C | nt | nt | -6 | nt | nt
COc1ccc(C(=O)Nc2scc(-c3ccc(Cl)cc3Cl)c2C(N)=O)cc1 | -75 | 1 | 62* | 9.8* | 56* | PG9 bind confirm=7;PGV04 Ab binding=19*;RORg DNA counter=>40
COc1ccc(-n2nc(C(=O)NCC(=O)NCc3ccc(F)cc3)c3ccccc3c2=O)cc1OC | -3 | -294 | 54* | 28* | 39* | PG9 bind confirm=34*;PGV04 Ab binding=49*;RORg DNA counter=>40
COc1ccc(C(=O)Cn2cnc3ccc(Cl)cc3c2=O)cc1F | -21 | -1 | 33* | 21* | 32* | PG9 bind confirm=36*;PGV04 Ab binding=48*;RORg DNA counter=i
SMILES | NR2E3 ag-1 | NR2E3 ag-2 | Rev-erbA mod | PG9 binder | Rev-erbA confirm | others
O=C(c1cc2cc(Cl)ccc2[nH]1)N1CCN(c2ccccn2)CC1 | -12 | -3 | 51* | 27* | 41* | PG9 bind confirm=7;PGV04 Ab binding=23*;RORg DNA counter=5.4*
N#Cc1c(-c2ccccc2)cc(-c2ccccc2)nc1Br | 19 | 6 | 29* | 8.7* | 10 | PG9 bind confirm=14*;PGV04 Ab binding=17*
CCOc1ccc(NC(=O)COc2ccc(C(=O)NCc3cccnc3)cc2OC)cc1 | 9 | -2 | -5 | -2 | nt
O=C(NCCc1ccccc1)OCc1cn(Cc2cccc(C(F)(F)F)c2)nn1 | nt | nt | 1 | nt | nt
Cc1cc(Br)cn2c(Cc3cccc(F)c3)c(-c3ccc(Cl)cc3)nc12 | 1 | nt | 15 | 4 | nt
CCOC(=O)C1CCCN(C(=O)c2cccc(C(F)(F)F)c2)CC1 (stereo not given) | -11 | nt | -5 | 1 | nt
COc1ccccc1NC(=O)COC(=O)c1ccc2c(c1)OCCO2 | -23 | 4 | 22* | 11* | 32* | PG9 bind confirm=6;PGV04 Ab binding=10*;RORg DNA counter=>40
N#Cc1c(N)nc2c3c(sc(=N)c2c1N)NC(=O)CC3c1c(F)cccc1Cl (stereo not given) | -10 | 2 | 58* | 17* | 62* | PG9 bind confirm=22*;PGV04 Ab binding=30*;RORg DNA counter=2.9*
O[C@@H]1[C@@H](O)[C@H](n2c3ccc(Cl)cc3c3ccc4c5cc(Cl)ccc5[nH]c4c32)OC[C@H]1O | nt | nt | 2 | nt | nt
O=P(O)(O)OCC(O)CO (stereo not given) | nt | nt | -1 | nt | nt
Cc1ccc(-c2cc(C(=O)NCc3cnn(C)c3)c3cc(Br)ccc3n2)cc1 | -22 | i | 14 | 11* | nt | PG9 bind confirm=7;PGV04 Ab binding=58*
O=C(Nc1ccc(Br)cc1)c1cccc(S(=O)(=O)Nc2ccccn2)c1 | 21 | 3 | 0 | -2 | nt
Cc1cccc(C)c1-n1nnnc1C1(C)CCC(=O)N1Cc1ccc(F)cc1 (stereo not given) | -2 | nt | 2 | -1 | nt
C=C(C)Cc1c(C)c(C#N)c2nc3ccccc3n2c1N1CCCCC1 | -17 | 2 | 25* | -1 | 4
Cc1cccc(-n2c(C)nc3cc(C(=O)NCc4ccc5c(c4)OCO5)ccc32)c1 | -17 | 4 | -2 | 0 | nt
COc1ccc(C)c2sc(=NC(=O)c3ccccc3)n(C)c12 | -86 | 2 | 58* | 12* | 2 | PG9 bind confirm=8;PGV04 Ab binding=10*
Cc1cccc(N2CCN(C(=O)CCCn3c(=S)[nH]c4cc5c(cc4c3=O)OCO5)CC2)c1C | 3 | 0 | 24* | 5 | 20*
CCOc1ccc(CCNC(=O)c2cc3sccc3n2CC)cc1OC | nt | nt | 5 | nt | nt
O=C(NCC1CCCO1)c1cc(-c2ccccc2)nc2ccc(Br)cc12 (stereo not given) | -19 | 16 | 33* | 15* | 26* | PG9 bind confirm=19*;PGV04 Ab binding=25*
CCN1CCN(C(=O)c2cc(-c3cccnc3)nc3ccc(Br)cc23)CC1 | -9 | 6 | 7 | 7 | nt
O=C(NC(=S)Nc1ccccc1[N+](=O)[O-])c1ccccc1 | -75 | 1 | 2 | 0 | nt
Cc1ccc(OCC(=O)Nc2ccc(S(=O)(=O)Nc3ccccn3)cc2)cc1C | -6 | 14 | 29* | 50* | 22* | PG9 bind confirm=41*;PGV04 Ab binding=45*
COc1ccccc1NC(=S)OCCN1CCCC12CCC(c1ccccc1)CC2 (stereo not given) | nt | nt | -2 | nt | nt
